A short description of the series: Toxicity liver stage against HepG2, at 10uM. Format: cell-based. The arrangement: test concentration 10 uM, cell line HepG2-A16-CD81EGFP. Conditions: human, HepG2-A16-CD81EGFP cells; read-out: INHIBITION
The gist of the method: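 Uninfected HepG2-A16-CD81EGFP cells, 3 × 10^3 per well, 1536-well, plated on prespotted compound at 10 μM final, parasite-free screening media added to match infected plates; puromycin 10 μM positive, DMSO 0.5% negative; run in parallel with 48 h PbLuc assay at 37 °C, 5% CO2; viability by CellTiter-Glo luminescence, normalized to controls.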
`CNC(=O)[C@H]1CC[C@@H]2[C@@H](CCN2C(=O)N(C)C)O1`: the cytotoxicity at 10 µM is 6.86%. Then `Cn1cc(-c2nc(C3CCN(S(C)(=O)=O)CC3)cc3c2ncn3C)cn1`, with 1.39%; and `O=C(NCc1ccc(Cl)cc1)C1CCCN(c2ccc3nncn3n2)C1` (configuration not stated), with 6.44%. For `Cc1ccc(C(=O)N2CCCC3(CCCC(=O)N3C)C2)cc1F` (configuration not stated) the value was 4.12%; for `Cc1c[nH]nc1C1CCCN1Cc1ccncc1` (configuration not stated), 13.1%. For `CNc1cc(C2CCN2c2ncccn2)nc(C)n1` (configuration not stated) the value was 1.72%; for `CCCNC(=O)Nc1ncc(-c2cccnc2)s1`, 3.11%.

Take `COCCN1CCC(c2nc3cc(C)ccc3[nH]2)CC1`: the cytotoxicity at 10 µM was -0.621%.

On to `Cc1cccc(NC(=O)c2cncc(C3CCNCC3)n2)n1`, for which the cytotoxicity at 10 µM worked out at 0.691%. For `NC1(CN2CCCCC2)CCCCC1` the value was 1.46%; for `CNc1cc(C2CCCN(C(=O)c3ccc(=O)[nH]n3)C2)ccn1` (configuration not stated), -11.8%; for `O=C(CN1CCCC(c2noc(C3CC3)n2)C1)N1CCCC1` (configuration not stated), 1.87%. Then `CC(NCc1cnn(C)c1)c1noc(-c2ccc(Cl)cc2)n1` (configuration not stated), with 3.97%; and `O=C1CSc2ccc(C(=O)N3CCCC(n4ccnc4)C3)cc2N1` (configuration not stated), with -8.44%. In the case of `N#CCCN(CC1CCOC1)Cn1ccc(-c2ccccc2)n1` (configuration not stated), the cytotoxicity at 10 µM was -3.8%. For `N#CCCN(CC1CCOC1)Cn1ccc(-c2cccs2)n1` (configuration not stated) the value was 10.9%. For `CC(C)(NCc1cccc(C#N)c1)c1ccc2c(c1)OCO2` the value was 3.34%. For `CN(C)Cc1nc(C(C)(C)NC(=O)c2ccc3ccccc3c2)no1` the value was -2.22%; for `C=C(C)CN(c1cn[nH]c1)S(=O)(=O)c1cccc(C#N)c1`, 3.84%; for `CCN(CC)C(=O)N1CCN(CCc2ccncc2)CC1`, -38.9%. Take `CSCc1ccc(CNCCN2CCOCC2)o1`: the cytotoxicity at 10 µM is -0.583%. Then `Cc1cc(NCCC(=O)NC2CCS(=O)(=O)C2)nc(-c2ccncc2)n1` (configuration not stated), with -6.74%. Turning to `COCCN1CCC(NC(=O)NCC2(c3ccccc3)CC2)C1` (configuration not stated), the cytotoxicity at 10 µM worked out at 0.814%.

With `O=C(Nc1ccc(Cl)cn1)C1CCCN(Cc2ccccn2)C1` (configuration not stated), the cytotoxicity at 10 µM is -10.5%.

As for `CS(=O)(=O)CCCC(=O)Nc1cc(Cl)c(Cl)cn1`, the cytotoxicity at 10 µM is 2.69%. For `Cc1nn(C)c(N2CCCN(C)CC2)c1CNC(=O)CC(C)(C)C` the value was 8%; for `Cc1csc(CNC(=O)NCC(O)c2ccc(F)cc2)n1` (configuration not stated), 12.1%; for `N#Cc1cccc(S(=O)(=O)N2CCCCC2C(N)=O)c1` (configuration not stated), 0.645%. Then `Cn1cnn(Cc2c(F)cccc2Br)c1=O`, with 4.48%; and `O=C(CCN1CCOC1=O)N(Cc1ccncc1)CC1CCCO1` (configuration not stated), with 0.606%. Then `CN(Cc1ccccc1)C(=O)CN1CCCC1c1cnn(C)c1` (configuration not stated), with 6.91%. For `Cc1ccc(C(=O)N2CCOc3nc(C)ccc32)c(F)c1`, the cytotoxicity at 10 µM is -2.71%. Then `CCN1CCCN(S(=O)(=O)c2cnc3onc(C)c3c2)CC1`, with 4.62%; and `CC(Cn1cccn1)NC(=O)c1ccsc1` (configuration not stated), with -5.2%; and `Cc1cnc(CNC(=O)N(Cc2ccccc2)CC(C)(C)O)s1`, with -3.22%. For `CC(NC(=O)NCCN1CCCCCC1=O)c1ccc(Cl)s1` (configuration not stated) the value was -0.331%. Then `Cc1cc(C)n(CCCNC(=O)[C@@H](C)NC(=O)OC(C)(C)C)n1`, with -8%; and `Cc1nc(C)c(C(=O)N2CCCC2c2nnc3n2CCCCC3)s1` (configuration not stated), with -2.62%.

As to `Cn1ccnc1CC1CCCN(C(=O)Nc2cccn(C)c2=O)C1` (configuration not stated), the cytotoxicity at 10 µM is -4.79%. `Cc1cccc(S(=O)(=O)N2C[C@@H]3C[C@@H](c4nnc(C)[nH]4)O[C@@H]3C2)c1`: the cytotoxicity at 10 µM was 9.59%. Then `COC[C@@]12CC[C@@H](N3CCOCC3)C[C@H]1CCN(c1nc(CO)cs1)C2`, with -3.61%; and `COCc1cc(NCc2ccccc2-n2cncn2)ncn1`, with -0.132%; and `O=C(c1cnn2ccccc12)N1CCCC(OCc2ccccn2)C1` (configuration not stated), with -3.74%. Then `CCOC(=O)CCNC(=O)N1CCCC(CNC(=O)c2ccco2)C1` (configuration not stated), with 14.9%; and `CN1CCC(n2nc(Cc3cccc(Cl)c3)nc2Cn2cnnn2)CC1`, with -12.4%; and `O=C(c1cnc(O)cc1O)N1CCCC(CCc2ccccc2F)C1` (configuration not stated), with -2.24%.

On to `CNCCN1C(=O)CC[C@H]2CN(c3cnc4ccccc4n3)CC[C@H]21`, for which the cytotoxicity at 10 µM was -1.62%. Then `Cc1cc(CN2CCN(C(C)C)C(CCO)C2)[nH]n1` (configuration not stated), with 4.86%; and `COCCn1cnnc1CNc1cc(C)nc2c(C)c(C)nn12`, with -0.715%. As for `Cc1cc(N[C@H]2CCCC[C@@H]2O)n2nccc2n1`, the cytotoxicity at 10 µM is -1.42%. Then `Cc1ccc(C(=O)O)cc1-c1cccc2c1CCNC2`, with 7.56%; and `O=C(c1cc2ccccc2[nH]c1=O)N1CCC2(CCCNC2)C1` (configuration not stated), with -4.66%; and `COc1cccc(-c2ncc(CN3CC[C@H](CO)[C@@H](O)C3)s2)c1`, with 4.23%. For `COCc1noc(CN2CCC3(CC2)[C@H](O)C[C@@H]3OC)n1` the value was 0.0851%; for `CN(CC(=O)Nc1ccon1)S(=O)(=O)c1cc(Cl)ccc1Cl`, 0.424%. Then `COc1ccc2c(C(=O)N(C)C)cc(-c3cnc(N)nc3)nc2c1`, with -3.3%; and `COCc1c(C(=O)N2CCCC(C(=O)c3ccccc3)C2)noc1C` (configuration not stated), with -2.54%; and `CC(=O)N(C)C(c1cccc(F)c1)c1ccccn1` (configuration not stated), with -1.63%.

In the case of `Cn1ccc(C(=O)Nc2cc(F)ccc2OCC2CCCO2)cc1=O` (configuration not stated), the cytotoxicity at 10 µM is -1.59%.

On to `c1cncc(-c2noc(CN3CCn4c(nnc4C4CC4)C3)n2)c1`, for which the cytotoxicity at 10 µM was -8.69%. Then `O=C(NCc1cc[nH]n1)NCC(c1ccccc1)N1CCOCC1` (configuration not stated), with -3.39%; and `Cc1cnn(CC2CN(c3nnc(C)c(C)c3C#N)CCO2)c1` (configuration not stated), with -5.25%.

Regarding `COC(=O)c1cccn1C1CCN(Cc2nc3ccccc3o2)CC1`, the cytotoxicity at 10 µM worked out at 1.81%. For `CC(=O)Nc1nc(CN2CCOC(Cn3nc(C)cc3C)C2)cs1` (configuration not stated) the value was 4.23%. With `CC1CN(C(=O)CN(Cc2ccccc2)C2CC2)CCO1` (configuration not stated), the cytotoxicity at 10 µM is -16.1%. Then `CN(Cc1cccc(F)c1)C(=O)CS(=O)(=O)Cc1ccc(Cl)c(Cl)c1`, with -4.67%. In the case of `CC(C(=O)N1CCCN(c2ncccc2C#N)CC1)n1ccnc1` (configuration not stated), the cytotoxicity at 10 µM is -2.6%. In the case of `c1csc(CN2CCCn3nnc(COCC4CC4)c3C2)n1`, the cytotoxicity at 10 µM was -101%. For `O=C(N1CCCC1)N1CCC2(CCN(Cc3ccccn3)C2=O)C1` (configuration not stated) the value was 3.2%; for `Cn1cc(CN2CCC[C@]3(C[C@@H](Oc4ccccn4)CO3)C2)cn1`, 7.5%; for `c1cnc(N2CCC3(CCN(CC4CCOC4)CC3)CC2)nc1` (configuration not stated), -1.22%.

With `COc1cccc(CC(=O)N2CC[C@@H](OC)[C@@H]2Cc2cccnc2)c1`, the cytotoxicity at 10 µM was 3.71%.

These data come from ChEMBL document CHEMBL4513216, “Probing the Open Global Health Chemical Diversity Library for Multistage-Active Starting Points for Next-Generation Antimalarials” (ACS Infect Dis, 2020).
